Most compounds without a hit are left out; they make up all but 1.3% or so of the library.
CendR NRP1 mod: alters CendR peptide binding to human NRP-1; AID 602438; 360,000 compounds, 0.85% hits; inhibition, % at 25 µM; FAM-RPARPAR peptide binding to NRP-1, fluorescence polarization;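 active = inhibition or corrected inhibition above about 18%, plus a signal ratio from 0.5 to 1.5, limit read from the data, passing the limit was not always enough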
Target sequence (O14786 whole entry, looked up): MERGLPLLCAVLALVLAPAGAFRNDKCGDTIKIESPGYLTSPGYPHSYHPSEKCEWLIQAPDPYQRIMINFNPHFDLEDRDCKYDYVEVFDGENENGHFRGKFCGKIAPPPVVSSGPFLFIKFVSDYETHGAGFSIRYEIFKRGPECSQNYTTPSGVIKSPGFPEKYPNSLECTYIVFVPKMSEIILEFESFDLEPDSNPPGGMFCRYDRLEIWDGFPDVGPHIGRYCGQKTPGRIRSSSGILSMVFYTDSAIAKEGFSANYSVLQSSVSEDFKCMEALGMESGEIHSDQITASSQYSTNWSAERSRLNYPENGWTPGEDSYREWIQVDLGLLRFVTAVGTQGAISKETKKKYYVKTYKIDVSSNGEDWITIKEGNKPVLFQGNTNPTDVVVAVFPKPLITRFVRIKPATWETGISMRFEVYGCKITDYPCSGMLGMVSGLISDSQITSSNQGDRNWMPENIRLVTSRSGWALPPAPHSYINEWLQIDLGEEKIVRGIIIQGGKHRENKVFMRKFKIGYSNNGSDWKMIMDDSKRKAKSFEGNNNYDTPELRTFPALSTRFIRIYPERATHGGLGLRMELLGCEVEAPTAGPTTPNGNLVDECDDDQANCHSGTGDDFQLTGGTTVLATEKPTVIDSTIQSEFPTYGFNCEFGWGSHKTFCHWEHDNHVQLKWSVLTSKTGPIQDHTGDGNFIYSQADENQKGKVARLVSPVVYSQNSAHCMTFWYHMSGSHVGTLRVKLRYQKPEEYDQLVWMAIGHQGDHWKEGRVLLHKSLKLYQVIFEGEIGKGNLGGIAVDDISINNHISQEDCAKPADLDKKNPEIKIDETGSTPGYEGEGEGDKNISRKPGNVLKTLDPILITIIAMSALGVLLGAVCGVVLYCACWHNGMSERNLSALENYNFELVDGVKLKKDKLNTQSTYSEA
Tn7 DDE FP: disrupts Tn7 cyclic peptide binding to fibrin D-Dimer-E complex. P02675. FP displacement of FITC-Tn7 peptide from fibrin DD(E); 0% = median of compound wells per plate. inhibition, % at 8.3 µM. 370,000 compounds, 0.13% hits;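 active = inhibition above the mean of compounds falling within the control limits plus 3 SD of them, cut at about 14% in these data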;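 also: 0% = plate median of compound wells and 100% = 10 µM Aha-Tn7 peptide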
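Assay system: Human fibrin DD(E) protein | Medium: Tris buffer with calcium and detergent, pH 7.8 | Reagent: 0.1 µM fluorescent Tn7 | Compound dosing: Single point at 8.3 µM | Times: 10 min preincubation, 3 h with tracer, room temperature | Detection: Fluorescence polarization of the labelled Tn7 tracer | Controls: Aha-Tn7 high control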
aDG glyco up: alpha-DG glycosylation activation; Pro5-aDG cells, alpha-DG glycosylation AlphaScreen (IIH6); 0% Pro5, 100% B10-LARGE cell signal; activation, % at 10 µM; 360,000 compounds, 0.22% hits; AID 624168;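 active = activation of at least 8% versus controls, or a plate z-score of at least 8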;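 also: Pro5 are CHO cells carrying HIG-tagged alpha-DG that lacks glycosylation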
Tn6 DDE FP: DD(E)-Tn6 binding inhibition, primary FP screen; P02675; Fibrin DD(E) TRITC-Tn6 fluorescence polarization displacement; inhibition, % at 8.3 µM; 370,000 compounds, 0.21% hits; AID 720509;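 active = inhibition above a per-campaign cutoff: mean of compounds within control limits plus 3 SD, cut at about 15% in these data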;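 also: 0% = median of all compound wells on the plate and 100% = blocking peptide control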
* = called active by the depositor; · = no result shown; ! = not confirmed by another sample.

SMILES | CendR NRP1 mod | Tn7 DDE FP | aDG glyco up | Tn6 DDE FP
C=C[C@]12CC[C@H](OC(C)=O)CC1=CCC1C2CC[C@@]2(C)C1CCC21OCCO1 (some centres not stated) | 22* | 0 | 0 | 9
Cc1cccc(NC(=O)CSc2nnc(-c3cccnc3)n2Cc2ccco2)c1C | · | -3 | · | 3
CN1CC=C2C(C#N)=C(N)C(C#N)(C#N)C(c3ccsc3)C2C1 (configuration not stated) | 63 | 5 | 0 | 15
COc1ccc(C(=O)C(=O)N2CCN(C(=O)c3ccccc3C(F)(F)F)CC2)cc1OC | · | 3 | · | -1
CC(=O)C[C@H]1c2cc(C(F)(F)F)ccc2S(=O)(=O)N1c1ccc(N(C)C)cc1 | 14 | 5 | 0 | -9
O=C1c2cccc3cc([N+](=O)[O-])cc(c23)C(=O)N1CCN1CCCC1 | 30* | 2 | 0 | -8
O=C(CCCCCN1C(=O)c2ccccc2C1=O)NC1CCCC1 | 24* | 5 | 0 | -1
CC(Nc1ccc(Br)cc1)C(=O)N/N=C/c1ccccc1OCc1ccccc1 (configuration not stated) | 23 | -2 | 0 | 3
CC(C)C[C@@H]1COc2cc(Br)ccc2S(=O)(=O)N1Cc1cn(Cc2ccc(Cl)cc2)nn1 | · | -4 | · | -3
Oc1ccc2ccccc2c1CN1CCCCC1 | 26* | -4 | 0 | -3
CCc1cc(C(=O)NC(C)C2CCCO2)cs1 (configuration not stated) | 2 | -5 | 0 | -7
O=C1NC[C@@H](CCCCN2C[C@H](Cc3ccccc3)N(CCc3ccc(O)cc3)C(=O)C2=O)N(Cc2ccccc2)C1=O | 18* | -1 | 0 | -1
CC(C)NC(=O)N(C)C[C@H]1Oc2ccc(NC(=O)Nc3ccccc3)cc2C(=O)N([C@H](C)CO)C[C@@H]1C | 34* | 1 | 0 | 0
CCOc1ccc(-c2noc(-c3csc([C@@H]4O[C@H](CO)[C@H](O)[C@H](O)[C@H]4O)n3)n2)cc1 | 5 | 3 | 0 | 1
CC1=[N+](C)c2c(ccc3cccnc23)C1(C)C | -2 | -9 | 3 | 153*
Cc1ccnc(SCCn2c(N3CCOCC3)nc3c2c(=O)[nH]c(=O)n3C)n1 | 6 | 6 | 0 | -3
COCCNC(=S)N(CCc1c(C)[nH]c2ccc(F)cc12)Cc1cccs1 | 32* | -3 | 0 | -11
O=S1(=O)C=C[C@@H](CO)N1Cc1ccc(Br)cc1 | -5 | -7 | 0 | 3
C[C@@]12CCC3[C@@](CCC4[C@@]3(C)CCC[C@@]4(C)C(=O)O)(CC1=O)C2 (some centres not stated) | 11 | -1 | 0 | -3
Cc1ccc(NC(=O)c2cc(N3C(=O)C4CC=CCC4C3=O)ccc2N2CCCCC2)cc1 (configuration not stated) | 4 | -5 | 0 | 2
COc1ccc([C@H]2/C=C\CN(C(=O)C3CC3)[C@@H](C)C(=O)N2Cc2ccc(F)cc2)cc1 | 33* | -7 | 0 | 0
COCOc1ccc(C=O)cc1OCOC | 22* | -2 | 0 | 3
NS(=O)(=O)c1ccc(CCNC(=O)CNC(=O)c2ccc(Br)o2)cc1 | 19* | · | 0 | ·
Cc1csc(NC(=O)CSc2nnc(-c3ccoc3C)n2CCc2ccccc2)n1 | 0 | 1 | 0 | 0
CC(C)C[C@H]1COc2cccc(F)c2S(=O)(=O)N1 | · | -2 | · | 1
SMILES | CendR NRP1 mod | Tn7 DDE FP | aDG glyco up | Tn6 DDE FP
O=C1OC(Nc2cc(Br)cc3cccnc23)c2ccccc21 (configuration not stated) | -11 | 4 | 7.4* | 12
CC(C)C[C@H](NC(=O)N1CCOCC1)C(=O)N1CCC[C@H]1C(=O)NCc1ccccc1 | · | 0 | · | 3
O=C(Cn1cnc2cc([N+](=O)[O-])ccc2c1=O)NCCc1ccc(Cl)cc1 | 20* | -4 | 0 | 7
CC(C)N(C(C)C)S(=O)(=O)c1ccc(N2CCc3ccccc3C2)nc1 | 30* | -8 | 0 | 3
CCCCCCCCN1C(=O)[C@@H](CC(=O)NCc2cccc(C(F)(F)F)c2)C[C@@]2(C(=O)OC)C1=C[C@H](COCc1ccccc1)O[C@@H]2C | · | -9 | · | 5
CC(C)CCn1c(N2CCCC2)nc2c1c(=O)[nH]c(=O)n2C | 24* | -1 | 0 | -20
O=C(Nc1cccc([N+](=O)[O-])c1)C1C2CC/C=C\CCC21 (configuration not stated) | 41* | 6 | 0 | 3
COc1ccc(C2CC(=O)C=C(NCCC(C)C)C2)cc1 (configuration not stated) | 6 | 2 | 0 | -3
CCN(Cc1ccccc1)C(=O)c1cccc(OC2CCN(C(=O)C3CC3)CC2)c1 | 10 | 5 | 0 | 8
O=C1c2ccccc2/C(=C\c2ccc(O[C@@H]3CCCCO3)cc2)N1c1ccccc1 | · | 7 | · | -5
CN(C)c1cccc2c(S(=O)(=O)NC(=O)[C@H]3O[C@@H](n4cnc5c(N)ncnc54)[C@H](O)[C@@H]3O)cccc12 | 25* | -3 | 0 | -2
COc1ccc(CN2CCNC(=O)C2CC(=O)NCCC2=CCCCC2)cc1OC (configuration not stated) | 0 | -2 | 0 | -1
FCCCOc1ccc(-c2nccc(-c3ccccn3)n2)cc1 | 21* | 0 | 0 | 3
COc1cccc(CN2CCN(Cc3ccco3)CC2)c1 | 22* | 1 | 0 | 3
CCCCCSc1nc(C)c(CC(=O)O)c(=O)[nH]1 | 20* | -2 | 0 | -3
O=C(Nc1cccc(Cl)c1)N(CCN1CCOCC1)Cc1cccc(Cl)c1 | 5 | 3 | 0 | -3
COc1cc(/C=N/N=C2\CC3CCC2(C)C3(C)C)ccc1O (configuration not stated) | 23* | 5 | 0 | 11
CC(=O)Nc1ccc(SC[C@H](Cc2ccccc2)N2CC[C@@H](O)CCC2=O)cc1 | 22 | -6 | 0 | 4
O=[N+]([O-])c1ccc(CN2CCN(c3ccccc3)CC2)o1 | 28* | 10 | 0 | 1
CN(C)c1ccc(NC(=O)COC(=O)c2ccc3c(c2)OCO3)cc1 | 2 | 13 | 0 | 2
O=C(CNC(=O)c1cccs1)N=Nc1c(O)[nH]c2ccc([N+](=O)[O-])cc12 | 30* | 8 | 0 | -1
CCCC(C)Sc1nc2c([nH]1)c(=S)n(C)c(=O)n2C (configuration not stated) | -2 | -11 | 0 | 0
Nn1c(SCC(=O)N2CCOCC2)nnc1-c1cc(-c2ccc(Cl)cc2)n[nH]1 | · | -4 | · | 2
COc1ccc(CN(CCCN2CCOCC2)C(=O)Nc2cccc(Cl)c2)cc1OC | 27* | -4 | 0 | 6
COc1ccc(-n2nnnc2SCC(=O)N(C)C2CCS(=O)(=O)C2)cc1 (configuration not stated) | 26* | -9 | 0 | -5
O=C(CC1C(=O)NCCN1Cc1cccc(Oc2ccccc2)c1)NCCCn1cccn1 (configuration not stated) | 23* | 0 | 0 | 0
